# Assay outcomes (PubChem)
# VIM-2 inh – inhibitors of Pseudomonas aeruginosa VIM-2 metallo-beta-lactamase | purified VIM-2, nitrocefin hydrolysis, epi-absorbance fluorescence | inhibition, % at 5.6 µM | 290,000 compounds, 0.89% hits;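 active = inhibition above the mean of all tested compounds plus 3 SD, cutoff set per screening run, cut at about 7.5% in these data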;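 note: red hydrolysis product quenches plate fluorescence so inhibitors raise well fluorescence; 0% = enzyme with DMSO and 100% = DMSO without enzyme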
# PHOSPHO1 block – PHOSPHO1 (human) inhibition | Q8TCT1 | recombinant PHOSPHO1, absorbance phosphatase assay | inhibition, % at 13.3 µM | 290,000 compounds, 1.1% hits | AID 1565; in the data active = inhibition above about 60%
# Target sequence (Q8TCT1 whole entry, looked up): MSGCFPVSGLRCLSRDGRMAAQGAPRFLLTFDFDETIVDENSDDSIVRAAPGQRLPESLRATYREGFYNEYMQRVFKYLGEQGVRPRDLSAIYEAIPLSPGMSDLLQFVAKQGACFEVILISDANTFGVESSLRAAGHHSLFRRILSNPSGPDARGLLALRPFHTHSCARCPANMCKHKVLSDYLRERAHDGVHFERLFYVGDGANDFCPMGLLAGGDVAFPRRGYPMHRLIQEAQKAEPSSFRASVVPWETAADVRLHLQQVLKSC
# Yeast superoxide – lowers age-related superoxide in aged yeast cells; AID 2690; 330,000 compounds, 0.18% hits; S. cerevisiae aged cells, superoxide DHE fluorescence; stronger effect = lower value; superoxide response (% of plate mean), % at 10 µM;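 active = superoxide response under a set limit, about three screen SD below normal, cut at about 65% in these data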;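 note: yeast aged for seven days with compound at 30 °C before DHE staining; 100% = average MFI of all compound-treated wells on the plate with controls excluded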
# PvdQ inh – P. aeruginosa PvdQ acylase inhibition; purified PvdQ acylase, fluorescence plate reader; inhibition, % at 10 µM; 340,000 compounds, 0.063% hits; AID 488965; in the data active = inhibition above about 30%, passing the limit was not always enough;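 note: 0% = vehicle neutral wells and 100% = reference inhibitor wells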
# IMP-1 inh – inhibitors of Pseudomonas aeruginosa IMP-1 metallo-beta-lactamase. purified IMP-1, nitrocefin hydrolysis, epi-absorbance fluorescence. inhibition, % at 5.6 µM. 290,000 compounds, 0.45% hits. AID 1556;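 active = inhibition above the mean plus 3 SD of all compounds in the same screening run, cut at about 4.5% in these data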;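 note: 0% = IMP-1 with DMSO and 100% = DMSO wells lacking enzyme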
#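 Test system: recombinant IMP-1 enzyme, purified / Medium: HEPES buffer pH 7.1 with ZnSO4 and Brij 35 / Doses: single dose, 5.6 µM / Times: 25 °C, 15 min preincubation, 25 min reaction / Detection: Epi-absorbance via hydrolysed-nitrocefin quenching of white-plate fluorescence, 480/530 nm, EDTA stop / Evaluation: percent inhibition from optical density relative to buffer-blank wells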
# The depositor's hits bear a star; . = no result given; ! = not confirmed by another sample. Shown are actives, neighbours in structure and some others; about 2.2% of the full set was active somewhere.
SMILES,VIM-2 inh,PHOSPHO1 block,Yeast superoxide,PvdQ inh,IMP-1 inh
CCOc1cccc(C(=O)Nc2ccc(N(CC)CC)cc2)c1,1,70*,118,9,-2
COc1ccc(C(=O)NC2CCCCCCC2)cc1OC,.,.,112,-19,.
Clc1ccc(Nc2c3c(nc4ncnn24)CCC3)cc1,2,51,89,-9,-4
COc1ccc(CN(C)CC(=O)Nc2ccccc2C(=O)NC2CC2)cc1F,.,.,115,-16,.
NS(=O)(=O)c1ccc(N2CCN(C(=O)c3ccco3)CC2)nc1,.,.,105,-13,.
O=C1N=C(N2CCCCC2)S/C1=C\c1ccncc1,-3,28,100,-5,-4
CC(=O)N1CC(=O)N(c2ccccc2)C1=O,-2,.,99,-10,-5
O=C(CCCn1c(=S)[nH]c2cc3c(cc2c1=O)OCO3)N1CCN(c2ccc(F)cc2)CC1,-5,69*,97,-12,-7
c1cnc2ccc(-c3ccc4ncccc4c3)cc2c1,2,25,90,47*,-4
COc1cccc(OC)c1OCCCN1CCC(Cc2ccccc2)CC1,-1,.,105,-5,-2
c1ccc(-c2nc(Sc3ncnc4c3cnn4-c3ccccc3)n[nH]2)cc1,-1,87*,121,.,-2
Cc1nnc(SCC(=O)Nc2sc3c(c2C#N)CCCCC3)n1N,-4,61*,99,12,-4
COc1ccc(O)c(-c2[nH]ncc2C(=O)c2cccc(C)c2)c1,-1,7,107,-12,5.1*
CC(C)Cc1nnc(NC(=O)CCC(=O)Nc2ccc(Cl)cc2)s1,-4,-31,115,-3,-1
Cc1ccc(NC(=O)NNC(=O)C2CC(c3cccnc3)=NO2)cc1 (configuration not stated),-4,26,77,-6,-2
COc1ccc(CCc2nnc(CCC(=O)N(C)Cc3ccncc3C)o2)cc1,-1,64*,96,-10,-3
COc1ccc(-c2nn3c(-c4ccccn4)nnc3s2)cc1OC,12*,-8,110,-14,-2
NS(=O)(=O)c1cccc(NC(=O)COC(=O)Cc2ccc(S(=O)(=O)N3CCCCC3)s2)c1,-4,11,85,5,5.6*
COc1ccc(S(=O)(=O)N2CCOCC2)cc1NC(=O)Cc1coc2cc(C)c(C)cc12,-1,10,114,-11,71*
COCCNC(=O)CN1C(=O)/C(=C/c2ccccc2)Oc2ccc(C(C)(C)C)cc21,-1,.,110,-4,-1
N#CC(c1cccc(Cl)c1)c1ncc(C(F)(F)F)cc1Cl (configuration not stated),-1,12,118,52*,-1
CCc1noc(C)c1C(=O)N(Cc1ccccc1)c1c(N)n(CCOC)c(=O)[nH]c1=O,.,.,92,-1,.
COc1ccc([N+](=O)[O-])cc1NC(=O)C(C)Sc1nc(-c2ccccc2)cs1 (configuration not stated),-3,1,110,2,-3
COc1ccc(CN(C)C(=O)c2cc(S(=O)(=O)Nc3ccccc3F)ccc2C)c(OC)c1,1,16,91,5,4.8*
N#Cc1cnn2ccc(-c3ccc4c(c3)CCC4)nc12,1,1,110,5,0
SMILES,VIM-2 inh,PHOSPHO1 block,Yeast superoxide,PvdQ inh,IMP-1 inh
COc1cccc(-c2csc(N3CCN(C(=O)Nc4ccc(Cl)cc4)CC3)n2)c1,-2,64*,102,-11,-3
O=C(Cc1ccc(S(=O)(=O)N2CCCC2)s1)Nc1nc2c(s1)CCCC2,-4,61*,98,-10,4
S=c1[nH]c2ccc(Cl)cc2[nH]1,-4,-3,96,6,-6
CC(C)C[C@@H](CNCC(=O)[C@H](Cc1ccccc1)NC(=O)c1[nH]cnc1C(=O)N[C@H](CN)CC(C)C)NC(=O)c1nc[nH]c1C(=O)N[C@@H](CC(=O)O)C(=O)O,.,.,.,-8,.
O=c1[nH]c(CSc2nnc(COc3ccccc3)n2-c2ccccc2)nc2ccccc12,-4,61*,106,0,-3
CCN1CCN(C(=O)c2cc3c(=O)n4ccccc4nc3s2)CC1,12*,36,92,-6,-2
CC(=O)c1sc2nc(-c3cccs3)ccc2c1N,-3,73*,109,-11,-2
COc1ccccc1Nc1ncc(-c2cccs2)s1,-1,82*,96,-5,-1
CCOC(=O)c1sc2cc([N+](=O)[O-])cc(SCC(C)C)c2c1N,-3,64*,99,1,-1
CCOc1ccc2nc3sc(C(=O)N4CCN(C)CC4)c(N)c3cc2c1,4,-16,108,-5,-5
CCOc1cccc(-c2nnc3sc(-c4ccc(C)cc4)nn23)c1,.,10,.,.,.
CCCCn1c(SCC(=O)Nc2cc(C(F)(F)F)cc(C(F)(F)F)c2)nnc1C(CC)N(C)C (configuration not stated),-1,4,91,1,0
S=c1[nH]nc(NCCCN2CCOCC2)s1,0,62*,106,4,-3
Oc1ccc(-c2cn3c(n2)SCC3)cc1,1,98*,93,-6,0
CC(C)(C)C(=O)NC(=C(Cl)Cl)P(=O)(O)O,10*,22,89,-9,0
O=[N+]([O-])c1ccc(Cl)c2c1C1C=CCC1C(c1ccccn1)N2 (configuration not stated),-1,8,78,-13,0
CCSc1nc(N)c2c3c(sc2n1)CN(C)CC3,8.5*,46,96,.,0
O=C(C1CCN(S(=O)(=O)N2CCC3(CC2)OCCO3)CC1)N1CCN(Cc2ccccc2)CC1,-3,64*,94,4,-2
CCN(CC)c1nc(C(N)=O)cc(-c2ccccc2)n1,1,-1,76,-8,-2
CC(C)(C)c1ccc(C(=O)Nc2cccc3c(=O)[nH][nH]c(=O)c23)cc1,-3,-10,120,3,5.9*
COc1ccc(-c2nc(C(=O)NCCCN3CCOCC3)cc3c2[nH]c2ccccc23)cc1OC,12*,40,104,-12,-2
COc1ccc(Cn2nnnc2C(c2cc3ccc(OC)cc3[nH]c2=O)N2CCCCCC2)cc1 (configuration not stated),3,86*,118,-6,1
COC(=O)c1c(NC(=O)C(=O)N2CCOCC2)sc2c1CCC2,11*,17,98,3,1
COc1cc2[nH]c3c(Cl)ncnc3c2cc1OC,-2,-5,99,-4,-2
COc1ccc(NC(=O)C(C)Sc2ccccc2)cc1 (configuration not stated),-3,62*,96,-17,-2
SMILES,VIM-2 inh,PHOSPHO1 block,Yeast superoxide,PvdQ inh,IMP-1 inh
COCCCn1c(=O)c2sccc2n2c(CCCC(=O)NCc3ccc(OC)cc3)nnc12,-2,12,101,0,-3
COc1cccc(CN(C)C(=O)c2ccc(S(=O)(=O)Nc3ccccc3F)cc2)c1OC,.,.,.,0,.
CCc1nonc1NC(=O)c1oc2cc(Br)ccc2c1C,-3,47,113,2,-1
CCc1ccc(C(=O)CSc2n[nH]c(C)n2)cc1,-2,102*,104,-13,-4
O=C(Cc1c[nH]c2ccccc12)NCc1ccccc1F,0,23,103,-18,1
CCOc1ccc(NS(=O)(=O)c2cc3c4c(c2)C(C)C(=O)N4CCC3)cc1 (configuration not stated),1,30,98,-1,0
CCn1nc(C)c(CN2CCC(n3nccc3NC(=O)Cc3ccccc3)CC2)c1C,-1,38,89,-4,0
Cn1cc(Cl)c(-c2n[nH]c(=S)n2-c2ccc(F)cc2)n1,11*,3,89,-8,-1
